# Key:
# Human alphaherpesvirus 2 = assay: Antiviral activity against Herpes simplex virus 2 G infected in HEL cells assessed as inhibition of virus induced cytopathicity after 2 to 4 days by MTS assay; format: functional, organism-based; settings: Human alphaherpesvirus 2, strain G
# Bacillus subtilis = assay: Antimicrobial activity against Bacillus subtilis after 24 hrs by tube dilution method; format: functional
# Summary of the method: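 Serial dilutions in double-strength nutrient broth (I.P.) with ciprofloxacin as reference, tube dilution, incubated 37 °C for 24 h. MIC is the lowest concentration that inhibited growth.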
# Candida albicans = assay: Antimicrobial activity against Candida albicans after 48 hrs by tube dilution method; format: functional
# [1] = Cytotoxicity against MDCK cells assessed as altered cell morphology; format: cell-based, Canis lupus familiaris; settings: dog
# Summary of the method: (§1)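 Uninfected cell cultures run alongside the antiviral assays, exposed to serial compound dilutions and incubated at 37 °C for 2–4 days. Toxicity was scored microscopically and reported as the minimum cytotoxic concentration (MCC), the lowest concentration causing a detectable change in normal cell morphology.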
# Escherichia coli = assay: Antimicrobial activity against Escherichia coli after 24 hrs by tube dilution method; format: functional
# Sindbis virus = assay: Antiviral activity against Sindbis virus infected in african green monkey Vero cells assessed as inhibition of virus induced cytopathicity after 2 to 4 days by MTS assay; format: functional, organism-based
# [2] = Cytotoxicity against human HeLa cells assessed as altered cell morphology; format: cell-based; summary of the method: as §1
# Human alphaherpesvirus 1 [3] = assay: Antiviral activity against Herpes simplex virus 1 KOS infected in HEL cells assessed as inhibition of virus induced cytopathicity after 2 to 4 days by MTS assay; format: functional, organism-based; settings: Human alphaherpesvirus 1, KOS
# Coxsackievirus B4 [4] = assay: Antiviral activity against coxsackievirus B4 infected in human HeLa cells assessed as inhibition of virus induced cytopathicity by visual scoring of CPE; format: functional, organism-based; settings: Enterovirus B
# MDCK = assay: Cytotoxicity against MDCK cells assessed as cell viability by MTS assay; format: cell-based, Canis lupus familiaris; settings: dog, mdck
# Summary of the method: (§2)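 Uninfected cultures were run in parallel with the antiviral assays. Viability was read by colorimetric formazan MTS assay.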
# [5] = Cytotoxicity against african green monkey Vero cells assessed as altered cell morphology; format: cell-based; settings: chlorocebus sabaeus; summary of the method: as §1
# Coxsackievirus B4 [6] = assay: Antiviral activity against coxsackievirus B4 infected in human HeLa cells assessed as inhibition of virus induced cytopathicity after 2 to 4 days by MTS assay; format: functional, organism-based; settings: Enterovirus B
# Vaccinia virus = assay: Antiviral activity against Vaccinia virus infected in HEL cells assessed as inhibition of virus induced cytopathicity after 2 to 4 days by MTS assay; format: functional, organism-based; settings: Orthopoxvirus vaccinia
# Aspergillus niger = assay: Antimicrobial activity against Aspergillus niger after 7 days by tube dilution method; format: functional; settings: 168 h
# [7] = Cytotoxicity against cat CRFK cells assessed as cell viability by MTS assay; format: cell-based, Felis catus; settings: crfk; summary of the method: as §2
# Human alphaherpesvirus 1 [8] = assay: Antiviral activity against thymidine kinase deficient acyclovir-resistant Herpes simplex virus 1 KOS infected in HEL cells assessed as inhibition of virus induced cytopathicity after 2 to 4 days by MTS assay; format: functional, organism-based; settings: Human alphaherpesvirus 1, KOS
# [9] = tested on: Vesicular stomatitis virus; assay: Antiviral activity against Vesicular stomatitis virus infected in HEL cells assessed as inhibition of virus induced cytopathicity after 2 to 4 days by MTS assay; format: functional, organism-based
# [10] = tested on: Respiratory syncytial virus; assay: Antiviral activity against Respiratory syncytial virus infected in human HeLa cells assessed as inhibition of virus induced cytopathicity after 2 to 4 days by MTS assay; format: functional, organism-based
# [11] = tested on: Vesicular stomatitis virus; assay: Antiviral activity against Vesicular stomatitis virus infected in human HeLa cells assessed as inhibition of virus induced cytopathicity by visual scoring of CPE; format: functional, organism-based
# [12] = Cytotoxicity against human HEL cells assessed as altered cell morphology; format: cell-based; summary of the method: as §1
# Felid alphaherpesvirus 1 = assay: Antiviral activity against Feline herpesvirus 1 infected in cat CRFK cells assessed as inhibition of virus induced cytopathicity after 2 to 4 days by MTS assay; format: functional, organism-based; settings: Felid alphaherpesvirus 1, CRFK
# Influenza A virus [13] = assay: Antiviral activity against Influenza A H3N2 virus subtype infected in MDCK cells assessed as inhibition of virus induced cytopathicity after 2 to 4 days by MTS assay; format: functional, organism-based
# Human respirovirus 3 = assay: Antiviral activity against parainfluenza-3 virus infected in african green monkey Vero cells assessed as inhibition of virus induced cytopathicity after 2 to 4 days by MTS assay; format: functional, organism-based; settings: Human respirovirus 3, Vero
# [14] = tested on: Vesicular stomatitis virus; assay: Antiviral activity against Vesicular stomatitis virus infected in human HeLa cells assessed as inhibition of virus induced cytopathicity after 2 to 4 days by MTS assay; format: functional, organism-based
# Punta Toro virus = assay: Antiviral activity against Punta Toro virus infected in african green monkey Vero cells assessed as inhibition of virus induced cytopathicity after 2 to 4 days by MTS assay; format: functional, organism-based
# [15] = tested on: Respiratory syncytial virus; assay: Antiviral activity against Respiratory syncytial virus infected in human HeLa cells assessed as inhibition of virus induced cytopathicity by visual scoring of CPE; format: functional, organism-based
# [16] = tested on: Mammalian orthoreovirus 1; assay: Antiviral activity against Reovirus 1 virus infected in african green monkey Vero cells assessed as inhibition of virus induced cytopathicity after 2 to 4 days by MTS assay; format: functional, organism-based; settings: Mammalian orthoreovirus 1, Vero
# Coxsackievirus B4 [17] = assay: Antiviral activity against Coxsackie virus B4 infected in african green monkey Vero cells assessed as inhibition of virus induced cytopathicity after 2 to 4 days by MTS assay; format: functional, organism-based; settings: Enterovirus B
# Influenza B virus [18] = assay: Antiviral activity against Influenza B virus infected in MDCK cells assessed as inhibition of virus induced cytopathicity after 2 to 4 days by MTS assay; format: functional, organism-based
# Feline coronavirus = assay: Antiviral activity against Feline coronavirus infected in cat CRFK cells assessed as inhibition of virus induced cytopathicity after 2 to 4 days by MTS assay; format: functional, organism-based; settings: Alphacoronavirus 1, CRFK
# Influenza A virus [19] = assay: Antiviral activity against Influenza A H3N2 virus subtype infected in MDCK cells assessed as inhibition of virus induced cytopathicity by visual scoring of CPE; format: functional, organism-based
# HeLa = assay: Cytotoxicity against human HeLa cells assessed as cell viability by MTS assay; format: cell-based; settings: hela; summary of the method: as §2
# Influenza B virus [20] = assay: Antiviral activity against Influenza B virus infected in MDCK cells assessed as inhibition of virus induced cytopathicity by visual scoring of CPE; format: functional, organism-based
# Staphylococcus aureus = assay: Antimicrobial activity against Staphylococcus aureus after 24 hrs by tube dilution method; format: functional
SMILES,EC50 (Human alphaherpesvirus 2) [µg/mL],MBC (Bacillus subtilis) [µg/mL],MFC (Candida albicans) [µg/mL],MCC [1] [µg/mL],MBC (Escherichia coli) [µg/mL],EC50 (Sindbis virus) [µg/mL],MCC [2] [µg/mL],EC50 (Human alphaherpesvirus 1 [3]) [µg/mL],EC50 (Coxsackievirus B4 [4]) [µg/mL],CC50 (MDCK) [µg/mL],MCC [5] [µg/mL],EC50 (Coxsackievirus B4 [6]) [µg/mL],EC50 (Vaccinia virus) [µg/mL],MFC (Aspergillus niger) [µg/mL],CC50 [7] [µg/mL],EC50 (Human alphaherpesvirus 1 [8]) [µg/mL],EC50 [9] [µg/mL],EC50 [10] [µg/mL],EC50 [11] [µg/mL],MCC [12] [µg/mL],other results
Cc1ccccc1C(=O)n1c(-c2ccc(S(=O)(=O)O)cc2)nc2ccccc21,> 100,> 50,50,> 100,3.12,> 100,> 100,> 100,> 100,> 100,> 100,> 100,> 100,> 50,> 100,> 100,> 100,> 100,> 100,> 100,EC50 (Felid alphaherpesvirus 1): > 100 µg/mL; EC50 (Influenza A virus [13]): > 100 µg/mL; EC50 (Human respirovirus 3): > 100 µg/mL; EC50 [14]: > 100 µg/mL; EC50 (Punta Toro virus): > 100 µg/mL; EC50 [15]: > 100 µg/mL; EC50 [16]: > 100 µg/mL; EC50 (Coxsackievirus B4 [17]): > 100 µg/mL; EC50 (Influenza B virus [18]): > 100 µg/mL; EC50 (Feline coronavirus): > 100 µg/mL; EC50 (Influenza A virus [19]): > 100 µg/mL; CC50 (HeLa): > 100 µg/mL; EC50 (Influenza B virus [20]): > 100 µg/mL; MBC (Staphylococcus aureus): 6.25 µg/mL
O=C(c1ccccc1Cl)n1c(-c2ccc(S(=O)(=O)O)cc2)nc2ccccc21,> 100,> 50,> 50,> 100,1.56,> 100,> 100,> 100,> 100,> 100,> 100,> 100,> 100,> 50,> 100,> 100,> 100,> 100,> 100,> 100,EC50 (Felid alphaherpesvirus 1): > 100 µg/mL; EC50 (Influenza A virus [13]): > 100 µg/mL; EC50 (Human respirovirus 3): > 100 µg/mL; EC50 [14]: > 100 µg/mL; EC50 (Punta Toro virus): > 100 µg/mL; EC50 [15]: > 100 µg/mL; EC50 [16]: > 100 µg/mL; EC50 (Coxsackievirus B4 [17]): > 100 µg/mL; EC50 (Influenza B virus [18]): > 100 µg/mL; EC50 (Feline coronavirus): > 100 µg/mL; EC50 (Influenza A virus [19]): > 100 µg/mL; CC50 (HeLa): > 100 µg/mL; EC50 (Influenza B virus [20]): > 100 µg/mL; MBC (Staphylococcus aureus): 25 µg/mL
O=C(c1ccc(Cl)cc1)n1c(-c2ccc(S(=O)(=O)O)cc2)nc2ccccc21,> 100,> 50,> 50,> 100,1.56,> 100,> 100,> 100,> 100,> 100,> 100,> 100,> 100,> 50,> 100,> 100,> 100,> 100,> 100,> 100,EC50 (Felid alphaherpesvirus 1): > 100 µg/mL; EC50 (Influenza A virus [13]): > 100 µg/mL; EC50 (Human respirovirus 3): > 100 µg/mL; EC50 [14]: > 100 µg/mL; EC50 (Punta Toro virus): > 100 µg/mL; EC50 [15]: > 100 µg/mL; EC50 [16]: > 100 µg/mL; EC50 (Coxsackievirus B4 [17]): > 100 µg/mL; EC50 (Influenza B virus [18]): > 100 µg/mL; EC50 (Feline coronavirus): > 100 µg/mL; EC50 (Influenza A virus [19]): > 100 µg/mL; CC50 (HeLa): > 100 µg/mL; EC50 (Influenza B virus [20]): > 100 µg/mL; MBC (Staphylococcus aureus): 25 µg/mL
